# Data as given in article PMC10184136 (RSC Advances, 2023).
# Entries after “also recorded” stand apart in the source; their conditions may differ.
# Experiments:
# [1] = target: calf intestinal alkaline phosphatase (CIALP) (Bos taurus, UniProt P19111); experiment: Alkaline phosphatase inhibition assay; assay type: biochemical
# [2] = system: red blood cell membrane (bovine erythrocytes); experiment: Hemolytic activity; assay type: cell-based; conditions: bovine erythrocyte (RBC) suspension, pH 7.4
# Summary of the method: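 Bovine blood was collected in EDTA, diluted with 0.9% NaCl and centrifuged at 1000×g for 10 min. Erythrocytes were suspended in phosphate saline buffer, pH 7.4. 20 μl of a 10 mg ml−1 compound solution was added to 180 μl RBC suspension and incubated 30 min at room temperature. PBS was the negative control and Triton X-100 the positive control. % hemolysis was calculated by formula; mean ± SEM.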
# alkaline phosphatase = alkaline phosphatase (Bos taurus, UniProt P19111); experiment: Kinetic analysis; assay type: biochemical, calf; conditions: for K m / V max: substrate p-NPP
# Chain of alkaline phosphatase (P19111 20-506 limits assumed): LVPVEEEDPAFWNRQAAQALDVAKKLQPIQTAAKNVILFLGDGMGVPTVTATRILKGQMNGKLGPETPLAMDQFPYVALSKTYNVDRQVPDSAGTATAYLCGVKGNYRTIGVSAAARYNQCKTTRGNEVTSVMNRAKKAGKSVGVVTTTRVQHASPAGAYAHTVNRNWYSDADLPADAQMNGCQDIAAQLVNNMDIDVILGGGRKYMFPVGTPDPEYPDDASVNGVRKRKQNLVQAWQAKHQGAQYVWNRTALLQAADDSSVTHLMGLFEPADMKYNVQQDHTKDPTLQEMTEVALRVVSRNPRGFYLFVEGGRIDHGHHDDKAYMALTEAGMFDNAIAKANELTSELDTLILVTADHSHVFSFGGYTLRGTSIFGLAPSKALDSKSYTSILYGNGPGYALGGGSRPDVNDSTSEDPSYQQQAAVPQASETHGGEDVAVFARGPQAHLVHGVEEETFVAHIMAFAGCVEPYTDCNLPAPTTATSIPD
# Summary of the method: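 Run under the same pre-incubation and conditions as the CIALP p-NPP assay. p-NPP was used at 10, 5, 2.5, 1.25, 0.625 and 0.3125 mM with inhibitor at 0, 0.106, 0.211 and 0.422 μM. Initial velocities came from the linear absorbance phase, read at 1-min intervals up to 10 min. Inhibition type was taken from Lineweaver–Burk plots (1/V vs 1/[S]). Ki came from a secondary plot of slope vs inhibitor concentration, with linear least-squares fits.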
# Chain of calf intestinal alkaline phosphatase (CIALP) (P19111 20-506 limits assumed): as above
IC50 [1],SMILES,"hemolysis at 30 min, 1 mg/mL [2]",also measured
3.98 ± 0.356 µM,"O=C(CCSc1nnc(-c2ccccc2)o1)Nc1nccs1 [8a, 3-[(5-Phenyl-1,3,4-oxadiazol-2-yl)sulfanyl]-N-(1,3-thiazol-2-yl)propanamide]",7.79 ± 0.02%,–
5.99 ± 0.417 µM,"O=C(CCSc1nnc(-c2ccc(O)cc2)o1)Nc1nccs1 [8b, 3-{[5-(4-Hydroxyphenyl)-1,3,4-oxadiazol-2-yl]sulfanyl}-N-(1,3-thiazol-2-yl)propanamide]",5.68 ± 0.04%,–
8.73 ± 0.664 µM,"Nc1ccc(-c2nnc(SCCC(=O)Nc3nccs3)o2)cc1 [8c, 3-{[5-(4-Aminophenyl)-1,3,4-oxadiazol-2-yl]sulfanyl}-N-(1,3-thiazol-2-yl)propanamide]",7.58 ± 0.01%,–
1.88 ± 0.071 µM,"Cc1ccc(-c2nnc(SCCC(=O)Nc3nccs3)o2)cc1 [8d, 3-{[5-(4-Methylphenyl)-1,3,4-oxadiazol-2-yl]sulfanyl}-N-(1,3-thiazol-2-yl)propanamide]",8.32 ± 0.03%,–
6.32 ± 0.551 µM,"Cc1cnc(NC(=O)CCSc2nnc(-c3ccccc3)o2)s1 [8e, N-(5-Methyl-1,3-thiazol-2-yl)-3-[(5-phenyl-1,3,4-oxadiazol-2-yl)sulfanyl]propanamide]",6.84 ± 0.03%,–
2.16 ± 0.118 µM,"Cc1cnc(NC(=O)CCSc2nnc(-c3ccc(O)cc3)o2)s1 [8f, 3-{[5-(4-Hydroxyphenyl)-1,3,4-oxadiazol-2-yl]sulfanyl}-N-(5-methyl-1,3-thiazol-2-yl)propanamide]",7.47 ± 0.05%,–
0.211 ± 0.019 µM,"Cc1cnc(NC(=O)CCSc2nnc(-c3ccc(N)cc3)o2)s1 [8g, 3-{[5-(4-Aminophenyl)-1,3,4-oxadiazol-2-yl]sulfanyl}-N-(5-methyl-1,3-thiazol-2-yl)propanamide]",8.82 ± 0.02%,Ki (alkaline phosphatase): 0.42 µM; K m (alkaline phosphatase; 8g 0.106 μM): 360 µM; V max (alkaline phosphatase; 8g 0.106 μM): 0.003004 ΔA min^−1; K m (alkaline phosphatase; 8g 0.211 μM): 360 µM; V max (alkaline phosphatase; 8g 0.211 μM): 0.002406 ΔA min^−1; K m (alkaline phosphatase; 8g 0.422 μM): 360 µM; V max (alkaline phosphatase; 8g 0.422 μM): 0.001826 ΔA min^−1; Inhibition type (alkaline phosphatase; Lineweaver–Burk plots): non-competitively; also recorded: Non-competitive
3.75 ± 0.981 µM,"Cc1cnc(NC(=O)CCSc2nnc(-c3cccc([N+](=O)[O-])c3)o2)s1 [8h, N-(5-Methyl-1,3-thiazol-2-yl)-3-{[5-(3-nitrophenyl)-1,3,4-oxadiazol-2-yl]sulfanyl}propanamide]",8.63 ± 0.02%,–
–,"CC(C)(C)CC(C)(C)c1ccc(OCCO)cc1 [Triton X, reference compound]",89 ± 0.01%,–
